According to ChEMBL document CHEMBL4316597, “Design, Synthesis, and Biological Evaluation of Itaconic Acid Derivatives as Potential Anti-Influenza Agents” (J Med Chem, 2019):
Active and inactive are the calls of the source. The rule behind the calls is not given here.

What was measured:
[1] = test system: Influenza A virus; test: Antiviral activity against Influenza A virus (A/WSN/33) infected in MDCK cells assessed as reduction in virus-induced cytopathic effect after 72 hrs by crystal violet-staining based assay; format: functional, organism-based; settings: A/WSN/1933(H1N1)
Procedure, shortened: (§1)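 Cells seeded at 2 × 10^4/well in E10 (DMEM, 10% FBS), 16–24 h at 37 °C/5% CO2, washed with DPBS, then infected at nine-fold TCID50 with or without serial compound concentrations. Influenza is run in MDCK and enterovirus/rhinovirus in RD. Incubated 72 h, fixed in 4% paraformaldehyde, stained with 0.1% crystal violet, and read for cell density. EC50 = 50% CPE inhibition by Reed–Muench; mean ± S.D. of at least three runs.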

[2] = Cytotoxicity against MDCK cells assessed as cell death after 72 hrs by MTT assay; format: cell-based, Canis lupus familiaris; settings: dog
Procedure, shortened: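 MDCK or RD cells at 2 × 10^4/well in E10, overnight at 37 °C/5% CO2, DPBS wash, then exposed to graded compound concentrations for 72 h. MTT added for 3 h, formazan dissolved in DMSO, absorbance read at 570 nm. CC50 (50% cell death) by Reed–Muench.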

[3] = test system: Influenza A virus; test: Antiviral activity against pandemic Influenza A virus A/TW/90206/09 (H1N1) SO4 infected in MDCK cells after 72 hrs by crystal violet-staining based assay; format: functional, organism-based; settings: A/TW/90206/09 (H1N1) SO4, MDCK; procedure, shortened: as §1
[4] = test system: Influenza A virus; test: Antiviral activity against Influenza A virus A/TW/3446/02 (H3N2) infected in MDCK cells after 72 hrs by crystal violet-staining based assay; format: functional, organism-based; procedure, shortened: as §1
[5] = test system: Influenza A virus; test: Antiviral activity against pandemic Influenza A virus A/TW/2235/09 (H1N1) SO4 infected in MDCK cells after 72 hrs by crystal violet-staining based assay; format: functional, organism-based; settings: A/TW/2235/09 (H1N1) SO4, MDCK; procedure, shortened: as §1
[6] = Selectivity ratio of CC50 for MDCK cells to EC50 for Influenza A virus A/TW/00482/13; format: toxicity; settings: dog, read-out: Ratio CC50/EC50
Procedure, shortened: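 SI is calculated as CC50 (MDCK, 72 h MTT) divided by EC50 (72 h crystal-violet CPE assay in MDCK).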

[7] = Selectivity ratio of CC50 for MDCK cells to EC50 for Influenza A virus A/TW/00642/14; format: toxicity; settings: dog, read-out: Ratio CC50/EC50
Procedure, shortened: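 MDCK cells (2 × 10^4/well, E10, 16–24 h) infected at nine-fold TCID50 with compound for 72 h, 37 °C, 5% CO2. Cells were fixed in 4% paraformaldehyde and stained with crystal violet; EC50 is from Reed–Muench. For CC50, cells had compound alone for 72 h, then MTT 3 h, DMSO, A570, Reed–Muench. SI = CC50/EC50; three independent experiments.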

[8] = test system: enterovirus D68; test: Antiviral activity against Enterovirus D68 TW/2795/2014 clade B3 infected in human RD cells after 72 hrs by crystal violet-staining based assay; format: functional, organism-based; settings: Enterovirus D, TW/2795/2014 clade B3, RD; procedure, shortened: as §1
[9] = test system: Influenza A virus; test: Antiviral activity against Influenza A virus (A/WSN/33) infected in MDCK cells assessed as inhibition of virus-induced cytopathic effects at 10 uM after 36 hrs by microscopic analysis; format: functional, organism-based; settings: A/WSN/1933(H1N1)
Procedure, shortened: (§2)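 MDCK cells (2 × 10^5/well) grown 16–24 h, infected with A/WSN/33 at MOI 0.5 for 1 h, rinsed twice with DPBS, then kept in serum-free E0 with 10 μM compound at 37 °C. Cell morphology checked by light microscopy at 12 and 36 h pi. Drug-only and virus-only arms included; three repetitions.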

[10] = test system: MDCK; test: Cytotoxicity against MDCK cells at 10 uM after 12 to 36 hrs by microscopic analysis; format: cell-based, Canis lupus familiaris; settings: dog; procedure, shortened: as §2
[11] = test system: Influenza A virus; test: Antiviral activity against Influenza A virus (A/WSN/33) infected in MDCK cells at 10 uM added at 3 hrs to 9 hrs post infection and measured after 9 hrs by plaque assay; format: functional, organism-based; settings: A/WSN/1933(H1N1)
Procedure, shortened: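 MDCK monolayers exposed to compound (1 or 10 μM) over windows of −3, −1, 0, 3 or 6 to 9 h pi. A/WSN/33 adsorbed at MOI 0.1 from −1 to 0 h, then removed with a PBS wash. Supernatant taken at 9 h pi and titred by plaque assay, normalised to virus-only (100%). Average of three independent experiments.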

[12] = test system: Influenza A virus; test: Inhibition of viral RNA synthesis in Influenza A virus (A/WSN/33) infected in MDCK cells assessed as effect on matrix protein 1 RNA level at 10 uM measured up to 9 hrs post infection by RT-qPCR analysis; format: functional, organism-based; settings: A/WSN/1933(H1N1)
Procedure, shortened: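 MDCK monolayers (5 × 10^5/well) infected with A/WSN/33, then given 10 μM compound during or after infection. Total RNA extracted with TRIzol at 0, 3, 6 and 9 h pi. Viral RNA quantified by RT-qPCR with M1-specific primers, GAPDH used for quantitative standards. Representative of three independent experiments.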

[13] = test system: Influenza A virus; test: Inhibition of viral protein synthesis in Influenza A virus (A/WSN/33) infected in MDCK cells assessed as effect on HA protein level at 10 uM measured up to 9 hrs post infection by Western blot analysis; format: functional, organism-based; settings: A/WSN/1933(H1N1)
Procedure, shortened: (§3)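 MDCK cells (5 × 10^5/well) infected with A/WSN/33 at MOI 0.1, washed twice, then held in E0 with or without 10 μM compound. Lysed in Triton X-100/deoxycholate buffer, equal protein separated by SDS-PAGE, and immunoblotted for viral proteins with GAPDH as loading control. Time-course harvests up to 9 h pi.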

[14] = test system: Influenza A virus; test: Inhibition of viral protein synthesis in Influenza A virus (A/WSN/33) infected in MDCK cells assessed as effect on NS1 protein level at 10 uM measured up to 9 hrs post infection by Western blot analysis; format: functional, organism-based; settings: A/WSN/1933(H1N1); procedure, shortened: as §3
[15] = test system: Influenza A virus; test: Inhibition of viral protein synthesis in Influenza A virus (A/WSN/33) infected in MDCK cells assessed as effect on NS2 protein level at 10 uM measured up to 9 hrs post infection by Western blot analysis; format: functional, organism-based; settings: A/WSN/1933(H1N1); procedure, shortened: as §3
[16] = test system: MDCK; test: Inhibition of CRM1 in MDCK cells infected with Influenza A virus (A/WSN/33) assessed as reduction in CRM1-mediated viral protein nuclear export by measuring reduction in NP protein distribution to cytoplasm at 10 uM measured after 9 hrs post infection by IF-staining based microscopy; format: cell-based; settings: Canis lupus familiaris
Procedure, shortened: (§4)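 MDCK cells grown on coverslips (2 × 10^5/well, 16 h), infected at MOI 0.1 for 1 h, washed, then kept in E0 with test compound (1 or 10 μM) or LMB 10 nM; DMSO 0.05% as mock. Fixed at 9 h pi in 4% paraformaldehyde and immunostained for M1, NP, NS2 or PA (1:50), with Hoechst nuclear stain. Viewed by confocal microscopy at 63×. NP nuclear/cytoplasmic intensity ratio quantified; three independent experiments.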

[17] = test system: Influenza A virus; test: Inhibition of viral protein sub-cellular distribution in Influenza A virus (A/WSN/33) infected in MDCK cells assessed as reduction in NS2 protein distribution to cytoplasm at 10 uM measured after 9 hrs post infection by IF-staining based microscopy; format: functional, organism-based; settings: A/WSN/1933(H1N1); procedure, shortened: as §4
[18] = test system: Influenza A virus; test: Inhibition of viral protein sub-cellular distribution in Influenza A virus (A/WSN/33) infected in MDCK cells assessed as reduction in PA protein distribution to cytoplasm at 10 uM measured after 9 hrs post infection by IF-staining based microscopy; format: functional, organism-based; settings: A/WSN/1933(H1N1); procedure, shortened: as §4

Compound: C=C(CC(=O)Nc1ccc(F)cc1F)C(=O)Nc1ccc(F)cc1F
- EC50 [1]: 2.84 µM
- CC50 at 72 h [2]: 84.7 µM
- EC50 [3]: 2.98 µM
- EC50 [4]: 4.6 µM
- EC50 [5]: 2.36 µM
- selectivity ratio [6]: 22
- selectivity ratio [7]: 25
- EC50 [8]: > 50 µM
- Activity [9]: Active
- Activity [10]: Non-Toxic
- Activity [11]: Active
- inhibition [12]: inactive
- inhibition [13]: inactive
- inhibition [14]: inactive
- inhibition [15]: inactive
- inhibition [16]: Active
- inhibition [17]: inactive
- inhibition [18]: inactive
